The first assay concerns A-431. As to the kind of experiment: Cytotoxic effect on A431 human epidermoid carcinoma cells. It is filed as functional, cell-based. In a few lines:
(§1)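 A431 human epidermoid carcinoma cells exposed to compounds up to 1.0 mM and scored for cell growth inhibition. The IC50 is the compound concentration giving 50% growth inhibition. Where 50% inhibition was not reached at 1.0 mM, that is recorded instead of a value.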
The molecule `COc1cc2c(cc1OC)C(Nc1cccc(Cl)c1)=NC(C)(C)N2` yielded an IC50 of 200 µM. The molecule `COc1cc(N)c(C(=N)Nc2ccc(F)c(Cl)c2)cc1OC` registered an IC50 of 200 µM. In turn, `COc1cc2c(cc1OC)C(Nc1cccc(Br)c1)=NC(C)(C)N2` yielded an IC50 of 130 µM. In turn, `COc1cc(N)c(C(=N)Nc2cccc(Br)c2)cc1OC` had a half-inhibitory concentration (IC50) of 300 µM. On to `COc1cc(N)c(C(=N)Nc2cccc(Cl)c2)cc1OC`, for which the IC50 turned out to be 460 µM. Same read-out and setting: the figure for `COc1cccc(NC2=NC(C)(C)Nc3cc(OC)c(OC)cc32)c1` is 320 µM; for `COc1cccc(NC(=O)c2cc(OC)c(OC)cc2N)c1` it is 200 µM.

On to `COc1cccc(NC(=N)c2cc(OC)c(OC)cc2N)c1`, for which the IC50 stood at 340 µM.

In turn, `COc1cc(N)c(C(=O)Nc2cccc(Br)c2)cc1OC` displayed an IC50 of 340 µM. In turn, `COc1cc2c(cc1OC)C(Nc1ccc(F)c(Cl)c1)=NC(C)(C)N2` returned an IC50 of 90 µM. In turn, `COc1cc(N)c(C(=O)Nc2cccc(C(F)(F)F)c2)cc1OC` yielded an IC50 of 470 µM. This IC50 is about 5.2-fold higher than that of the molecule before.

The next assay deals with A-431. The assay is described as follows: Cytotoxic effect on A431 human epidermoid carcinoma cells (No response to 1 mM). The assay is classed as functional, cell-based. The method in brief: as §1
Take `COc1cc(N)c(C(=O)Nc2ccc(F)c(Cl)c2)cc1OC`: the IC50 was above 1000 µM.

In the case of `COc1cc(N)c(C(=O)NC(C)c2ccccc2)cc1OC` (configuration not stated), the IC50 was above 1000 µM. Still for that read-out and setting: the figure for `COc1cc(N)c(C(=O)Nc2cccnc2)cc1OC` is above 1000 µM; for `COc1cc(N)c(C(=O)Nc2ccncc2)cc1OC` it is above 1000 µM; for `COc1cc(N)c(C(=O)NC2CCCCC2)cc1OC` it is above 1000 µM. Same read-out and setting: in the case of `COc1cc(N)c(C(=O)Nc2ccccn2)cc1OC` it was above 1000 µM.

What is called IC50 is the concentration that gives 50% inhibition. Lower therefore signals greater potency in that assay.

These data come from ChEMBL document CHEMBL1147571, “Synthesis and biological evaluation of benzamides and benzamidines: structural requirement of a pyrimidine ring for inhibition of EGFR tyrosine kinase” (Bioorg Med Chem Lett, 2004).
